The record followed here is ChEMBL document CHEMBL1147419, “Inhibition of estrone sulfatase (ES) by alkyl and cycloalkyl ester derivatives of 4-[(aminosulfonyl)oxy] benzoic acid” (Bioorg Med Chem Lett, 2004).

The nature of series [1]: Partition coefficient (logP). It is filed as physicochemical. The note with it: octanol/water.
Series [2] is described as follows: pKa value was determined. It is filed as physicochemical. The procedure, abridged:
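The starting phenols' pKa was measured spectroscopically from the change in phenolic UV absorption under acidic (pH 2), pH 9 and basic (pH 11) conditions.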

The target of series [3] is T1, Steryl-sulfatase (Homo sapiens) (UniProt P08842).
T1 sequence (whole entry): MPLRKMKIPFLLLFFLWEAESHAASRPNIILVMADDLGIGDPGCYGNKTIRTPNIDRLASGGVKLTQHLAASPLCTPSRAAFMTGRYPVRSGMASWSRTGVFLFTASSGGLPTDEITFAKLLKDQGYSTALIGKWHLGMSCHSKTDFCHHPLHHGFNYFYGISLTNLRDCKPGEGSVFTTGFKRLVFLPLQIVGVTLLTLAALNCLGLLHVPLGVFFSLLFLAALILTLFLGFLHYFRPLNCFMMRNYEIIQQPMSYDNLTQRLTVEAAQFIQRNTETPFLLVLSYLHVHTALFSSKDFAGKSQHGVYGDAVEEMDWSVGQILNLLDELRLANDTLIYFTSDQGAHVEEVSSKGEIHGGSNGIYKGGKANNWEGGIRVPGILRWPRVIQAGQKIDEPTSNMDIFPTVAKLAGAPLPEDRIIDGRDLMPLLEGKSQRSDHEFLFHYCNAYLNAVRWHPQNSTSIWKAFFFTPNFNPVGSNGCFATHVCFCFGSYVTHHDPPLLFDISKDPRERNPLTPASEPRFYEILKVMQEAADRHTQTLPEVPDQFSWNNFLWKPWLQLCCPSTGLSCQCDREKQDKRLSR
The note with it: 0.25 uM.

Another series concerns the target T2, Steryl-sulfatase (Homo sapiens, UniProt P08842).
T2 sequence (P08842 whole entry): T1 sequence (whole entry)
Put plainly: Inhibition of estrone sulfatase.

The target of series [4] is T1, Steryl-sulfatase (Homo sapiens). In words: Inhibitory activity against estrone sulfatase at 20 uM (initial screening). The method in brief: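 Placental microsomes, diluted to 115 µg/mL in 0.05 M Tris-HCl pH 7.2 and pre-warmed 5 min at 37 °C, incubated 20 min at 37 °C with ³H-estrone sulfate (20 µM/tube, 300,000 dpm). Inhibitors were added in ethanol, then dried under nitrogen. Toluene quench, then toluene-phase radioactivity counted by scintillation. Triplicates, uninhibited controls, boiled-microsome blanks.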

What is called logP is a log measure of how a compound divides between an organic and an aqueous phase. A low value points to a more hydrophilic compound. The compound `COC(=O)c1ccc(OS(N)(=O)=O)cc1` gave a logP in series [1] of 1.49.

The pKa is the pH at which an ionisable group is half protonated. The low end stands for a stronger acid or weaker base, the high end for a weaker acid or stronger base. Take `CCCCCCCCOC(=O)c1ccc(OS(N)(=O)=O)cc1`: the lipophilicity (logP) in series [1] was found to be 4.29. The compound also registered a pKa in series [2] of 8.09.

In series [1], `CCCCOC(=O)c1ccc(OS(N)(=O)=O)cc1` had a lipophilicity (logP) of 2.7.

In turn, `CCCOC(=O)c1ccc(OS(N)(=O)=O)cc1` came in with a lipophilicity (logP) in series [1] of 2.3.

What is called inhibition is the drop in the measured response relative to a control, in per cent. Lower therefore signals little suppression. `NS(=O)(=O)Oc1ccc2c3c(c(=O)oc2c1)CCCCC3` [IROSUSTAT] showed an inhibition in series [3] of 56%. Besides, the logP in series [1] turned out to be 2.65. This compound came in with a pKa in series [2] of 8.27.

One may read the IC50 as the point on the concentration scale where inhibition reaches its midpoint. Turning to `NS(=O)(=O)Oc1ccc(C(=O)OC2CCCCC2)cc1`, the logP in series [1] came out at 3.08. Moreover, the midpoint of inhibition against Steryl-sulfatase, the IC50, lay at 1.7 µM. For the same compound, the inhibition in series [4] amounted to 84%. The same compound had a pKa in series [2] of 8.81.

Compound `CCCCCCCCCOC(=O)c1ccc(OS(N)(=O)=O)cc1` returned a log partition coefficient (logP) in series [1] of 4.68. This compound also gave a pKa in series [2] of 8.39.

In turn, `NS(=O)(=O)Oc1ccc(C(=O)OC2CCCCCCC2)cc1` displayed a lipophilicity (logP) in series [1] of 3.87. At Steryl-sulfatase, this compound yielded a half-inhibitory concentration (IC50) of 0.17 µM. The inhibition in series [4] came out at 82%. In series [2], this compound registered a pKa of 8.09.

Regarding `CCCCCCCOC(=O)c1ccc(OS(N)(=O)=O)cc1`, the logP in series [1] was 3.89.

Regarding `C[C@]12CC[C@@H]3c4ccc(OS(N)(=O)=O)cc4CCC3[C@@H]1CCC2=O` (single isomer, unassigned) [EMATE], the logP in series [1] is 3.8. In series [2], this compound registered a pKa of 8.37.

In series [1], `Cc1cc(=O)oc2cc(OS(N)(=O)=O)ccc12` had a lipophilicity (logP) of 1.6. The compound further showed a concentration for half-maximal inhibition (IC50) at Steryl-sulfatase of 13.8 µM. In series [2], the pKa stood at 8.

On to `CCOC(=O)c1ccc(OS(N)(=O)=O)cc1`, for which the logP in series [1] came out at 1.84.

In series [1], `CCCCCOC(=O)c1ccc(OS(N)(=O)=O)cc1` had a logP of 3.1.

On to `CCCCCCOC(=O)c1ccc(OS(N)(=O)=O)cc1`, for which the logP in series [1] turned out to be 3.49.

In series [1], `NS(=O)(=O)Oc1ccc(C(=O)OC2CCCCCC2)cc1` displayed a lipophilicity (logP) of 3.47. Further, the midpoint of inhibition against Steryl-sulfatase, the IC50, lay at 0.5 µM. Moreover, the inhibition in series [4] worked out at 87%. The compound also yielded a pKa in series [2] of 8.88.

Compound `CCCCCCCCCCOC(=O)c1ccc(OS(N)(=O)=O)cc1` came in with a logP in series [1] of 5.08. Also, the pKa in series [2] came to 8.09.

`NS(=O)(=O)Oc1ccc(C(=O)OC2CCCC2)cc1`: in series [1], the logP was determined as 2.68. Also, inhibition against Steryl-sulfatase was half-maximal at 9.3 µM (IC50). Also, in series [4], the inhibition was 62%. Also, the pKa in series [2] was 8.73.
